# STAT3 act-1 = increases IL-6 driven STAT3 reporter signal | actives 0.91% (n = 190,000) | U3A cells, IL-6 STAT3-luciferase reporter, luminescence; 100% = signal with IL-6 EC80 alone | AID 871 | activation (% of control), % at 5.6 µM;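 active = activation above the screen-wide mean of compound activation plus 3 SD, cut at about 130% in these data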;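 note: 0% = background luminescence of wells with medium and substrate only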
#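 Material: STAT3-luciferase reporter U3A cells. Controls: IL-6-treated wells, 100% activation. Read-out: % activation versus median of IL-6-stimulated wells. Probe or stimulus: IL-6 stimulus at 33 ng/mL final. Timing: compound 1 h, then IL-6 6 h at 37 °C. Signal: reporter luminescence signal.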
# NF-kB neuron act = compounds increasing NF-kB expression in human neuronal cells. fold change at 12.5 µM. actives 1.6% (n = 190,000). NF-kB reporter expression; hits give high values; in the data active = fold change above about 3.3
# APP 5'UTR act = APP 5'UTR luciferase reporter activation. SH-SY5Y APP 5'UTR luciferase reporter, luminescence; zero percent = DMSO vehicle wells. activation, % at 2 µM. actives 1% (n = 190,000);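 active = activation above a set limit, based on mean plus 3 SD of controls, cut at about 140% in these data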
# STAT1 act-1 = increases IFN-gamma driven STAT1 reporter signal; NIH 3T3 STAT1-luciferase reporter, luminescence; 100% = IFN-gamma alone, no compound; activation (% of control), % at 5.5 µM; actives 2.6% (n = 200,000); AID 932;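 active = activation above the screen-wide mean activation plus 3 SD, cut at about 130% in these data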;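 note: raw ratio to IFN-gamma control signal so 100% means no change and 0% no light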
# STAT1 blocker = inhibitors of IFN-gamma induced STAT1 signaling | NIH 3T3 STAT1-luciferase reporter, luminescence | inhibition, % at 5.5 µM | actives 0.35% (n = 200,000);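 active = inhibition above a set limit, the mean inhibition across all tested compounds plus 3 SD, cut at about 34% in these data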;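 note: 0% = IFN-gamma with DMSO and 100% = IFN-gamma with 300 µM nifuroxazide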
# STAT3 inh-1 = STAT3 signaling inhibition; actives 0.89% (n = 190,000); inhibition, % at 5.5 µM; U3A cells, IL-6 STAT3-luciferase reporter, luminescence; host cell line lacks STAT1; AID 862;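 active = inhibition above the mean inhibition across all screened compounds plus 3 SD, cut at about 44% in these data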;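 note: 0% = DMSO only wells and 100% = 100 µM nifuroxazide control wells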
# STAT3 inh-2 = STAT3 inhibition, confirmation assay | shares compounds with STAT3 inh-1 | actives 45% (n = 1,200) | AID 1265 | inhibition, % at 5.7 µM | U3A cells, IL-6 STAT3 luciferase reporter, luminescence; cell line lacks STAT1;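 active = inhibition above the hit cutoff computed for the primary STAT3 screen, cut at about 44% in these data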;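 note: 0% = IL-6 plus DMSO and 100% = IL-6 plus nifuroxazide control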
# NFkB inh 2 = NF-kappaB inhibition in STAT3 inhibitor counter-screen; inhibition, % at 5.7 µM; AID 1308; actives 36% (n = 1,200); shares compounds with STAT3 inh-1; HEK293T NF-kB luciferase reporter, TNF-alpha induced;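 active = inhibition above the mean of solvent-only control wells plus 3 SD, cutoff set per campaign, cut at about 13% in these data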;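 note: 0% = TNF-alpha with DMSO and 100% = TNF-alpha with MG high control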
# STAT1 inh 2 = inhibits STAT1, counter-screen to STAT3 inhibitors; inhibition, % at 5.7 µM; AID 1317; NIH 3T3 STAT1-luciferase reporter, IFN-gamma induced, luminescence; shares compounds with STAT3 inh-1; actives 27% (n = 1,200);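 active = inhibition above the mean plus 3 SD of solvent-only control wells, limit set per screening run, cut at about 16% in these data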;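 note: 0% = DMSO with IFN-gamma and 100% = nifuroxazide control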
# STAT3 act-2 = confirmation of STAT3 signaling activators | shares compounds with STAT3 act-1 | U3A STAT3-luciferase reporter, IL-6 potentiation, luminescence; U3A cells lack STAT1; 100 means same as IL-6 alone | potentiation (% of control), % at 5.7 µM | AID 1267 | actives 64% (n = 1,200);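 active = percent activation of the STAT3 luciferase reporter above a set limit taken from the earlier primary screen, cut at about 130% in these data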;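 note: 0% = background signal of medium plus substrate and 100% = median of IL-6 with DMSO wells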
# NFkB act STAT3ct = NF-kappaB activation in STAT3 activator counter-screen; human cells, NF-kappaB reporter activation; shares compounds with STAT3 act-1; activation (% of control), % at 5.7 µM; AID 1309; actives 11% (n = 1,200); in the data active = activation above about 120%;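 note: reporter induced by TNF-alpha stimulation; 100% = median of stimulated DMSO wells and 0% = no signal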
# STAT1 act-2 = activates STAT1, counter-screen to STAT3 activators; shares compounds with STAT3 act-1; NIH 3T3 STAT1-luciferase reporter, IFN-gamma, luminescence; activation (% of control), % at 5.7 µM; actives 13% (n = 1,200);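 active = activation above the solvent-only control well mean plus 3 SD, set per screening run, cut at about 120% in these data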;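 note: 100% = IFN-gamma with DMSO median signal so 100% means no change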
# Starred values were filed as active, the others as inactive; . = not tested or not shown. Sampled rows, rich in hits. Any-hit rate of the full collection: about 4.9%.
SMILES,STAT3 act-1,NF-kB neuron act,APP 5'UTR act,STAT1 act-1,STAT1 blocker,STAT3 inh-1,STAT3 act-2,NFkB act STAT3ct,STAT1 act-2,others
Cc1c(C(=O)N2CCC3(CC2)OCCO3)oc2ccc(S(=O)(=O)N3CCCCC3)cc12,87.4,1.35,9.1,101.0,-1.0,21.6,.,.,.,
CSc1ccc(C(=O)C2CCCN(Cc3cc4ccccc4[nH]3)C2)cc1 (stereo not drawn),140.7*,1.11,0.3,80.0,22.0,-49.1,148.9*,101.0,88.2,
c1ccc2[nH]c(CCNC3CCCCC3)nc2c1,137.4*,1.31,1.7,99.8,0.2,-38.1,116.2,105.9,101.5,
CC(=Nc1c(C)n(C)n(-c2ccccc2)c1=O)c1c(O)n(Cc2ccccc2)c(=O)[nH]c1=O,155.6*,0.99,18.1,103.6,-4.0,-57.4,128.0,107.2,105.5,
C[C@H]1CCC[C@@H](O)CCC/C=C/c2cc(O)cc(O)c2C(=O)O1,53.7,1.28,-3.1,107.9,-8.7,59.8*,.,.,.,STAT3 inh-2=47.6*;NFkB inh 2=9.3;STAT1 inh 2=-0.5
CCCCn1c(C)c(C(=O)O)c2cc(OC)ccc21,59.8,1.06,14.5,98.8,1.3,52.3*,.,.,.,STAT3 inh-2=35.2;NFkB inh 2=-8.7;STAT1 inh 2=-18.2
CCn1ncc(/C=C2/CC3C4CC=C5CC(O)CCC5(C)C4CCC3(C)C2=O)c1C (stereo not drawn),92.9,.,-20.8,88.4,4.0,9.9,.,.,.,
CCCCn1c(=O)c(C(=O)Nc2ccccc2S(N)(=O)=O)c(O)c2ccccc21,109.7,1.46,12.1,110.0,-9.2,-7.2,.,.,.,
O=C(C(=O)N1CCOCC1)c1cn(Cc2c(F)cccc2Cl)c2ccccc12,95.2,1.12,20.3,102.8,-4.0,16.2,.,.,.,
COc1ccccc1NC1(C#N)CCCCC1,102.7,1.11,-18.2,92.2,8.4,-3.7,.,.,.,
CC(=O)OC1(c2ccccc2)CCN(C2CCCCC2)CC1C (stereo not drawn),.,1.18,6.6,103.1,-4.8,.,.,.,.,
CCn1nc(-c2ccccc2)nc2c(=O)n(C)c(=O)nc1-2,51.7,0.98,-3.8,105.5,-4.6,62.1*,.,.,.,STAT3 inh-2=74.5*;NFkB inh 2=48.9*;STAT1 inh 2=41.1*
Cc1cccc(OP(=O)(NCc2ccccc2)Oc2cccc(C)c2)c1,91.1,0.88,-12.4,94.3,6.4,12.8,.,.,.,
O=P(Nc1ccccc1)(Nc1ccccc1)Oc1cccc(Cl)c1,98.0,0.38,17.9,95.6,4.9,10.0,.,.,.,
c1ccc2c(CCNC3CCCCC3)c[nH]c2c1,97.9,1.16,8.6,93.4,7.0,4.7,.,.,.,
C=CCN(CC=C)Cc1c[nH]c2ccccc12,146.7*,1.22,12.1,99.9,0.1,-46.4,133.7*,106.7,84.2,
Cn1cccc1/C=C1\C(=O)NC(=O)N(Cc2ccco2)C1=O,145.9*,1.83,5.9,112.0,-15.4,-44.5,118.5,109.5,103.5,
COc1ccc(N/N=C/c2c(O)n(-c3cccc(C)c3)c(=O)[nH]c2=O)cc1,89.2,1.26,18.5,73.1,27.7,16.7,.,.,.,
CCCC/C(=N\O)c1c[nH]c2ccccc12,140.6*,1.21,-6.3,90.4,10.4,-39.8,154.6*,110.5,102.6,
CNC(=O)Oc1cccc(-c2cn3cc(Cl)ccc3n2)c1,20.7,8.18*,170.1*,117.3,-19.6,92.4*,.,.,.,STAT3 inh-2=81.5*;NFkB inh 2=8.7;STAT1 inh 2=-20.3
COc1ccc2c(c1)CC1(CN2C)C(=O)NC(=O)N(c2ccc(F)cc2)C1=O (stereo not drawn),149.7*,1.12,19.6,99.2,0.9,-58.3,133.8*,104.0,108.0,
CCCCn1c(=O)c(C(=O)Nc2ccccc2)c(O)c2ccccc21,154.0*,1.05,-19.6,103.1,-5.3,-60.7,161.1*,106.6,102.5,
CN1CCN(c2ncnc3ccc(Br)cc23)CC1,90.7,0.8,6.7,92.0,8.7,14.6,.,.,.,
Cc1ccsc1C(=O)C1CCCN(Cc2cc(C(C)C)n[nH]2)C1 (stereo not drawn),103.8,0.89,3.7,96.3,2.1,-2.1,.,.,.,
Cc1nn(Cc2ccccc2)c(C)c1C(=O)OCC(=O)Nc1ccccc1SCC#N,137.8*,1.15,16.7,90.0,10.9,-34.0,117.7,106.4,91.0,
SMILES,STAT3 act-1,NF-kB neuron act,APP 5'UTR act,STAT1 act-1,STAT1 blocker,STAT3 inh-1,STAT3 act-2,NFkB act STAT3ct,STAT1 act-2,others
O=C(Nc1ccncc1)c1cccn(Cc2ccccc2)c1=O,39.7,0.95,10.3,86.8,12.2,78.9*,.,.,.,STAT3 inh-2=74.2*;NFkB inh 2=16.8*;STAT1 inh 2=9.3
Cc1ccc(-c2nc(N(C)C3CCN(C)CC3)c3ccccc3n2)cc1,172.2*,0.97,0.6,98.9,1.2,-76.0,154.5*,98.6,97.2,
CCCCN1C(=O)NC(=O)C2(Cc3c(nc4ccccn4c3=O)N3CCc4ccccc4C32)C1=O (stereo not drawn),141.7*,0.54,7.5,100.9,-1.0,-44.4,142.9*,106.4,102.9,
COc1ccc(N/N=C/c2c(O)n(-c3ccc(C)c(C)c3)c(=O)[nH]c2=O)cc1,60.5,1.66,-0.3,83.9,17.3,47.5*,.,.,.,STAT3 inh-2=15.5;NFkB inh 2=-0.7;STAT1 inh 2=5.2
O=[N+]([O-])c1ccc(N2CCOCC2)c2ccncc12,112.1,1.01,-13.4,93.0,7.4,-8.9,.,.,.,
C(#CCN1CCOCC1)COCc1ccccc1,97.2,1.34,4.5,97.5,2.7,13.0,.,.,.,
CC1CCCCN1Cc1ccc(Cl)nc1 (stereo not drawn),104.4,1.09,11.0,107.6,-10.2,5.9,.,.,.,
Nc1c2c(nc3sc4c(c13)CCCC4)CCCC2,94.0,2.13,54.8,128.5,-29.7,9.1,.,.,.,
O=C(c1cc2ccccn2n1)N1CCC2(CC1)OCCO2,99.1,1.06,4.0,94.1,6.5,5.2,.,.,.,

# From PubChem
